Data as given in paper PMC9727797 (Molecular Biology of the Cell, 2022).

Legend:
[1] = target: T1, Eg5 (Homo sapiens, UniProt P52732); test: Microtubule gliding assay, Eg5; assay type: biochemical; conditions: 24 µM Munesib-1 or 100 µM Fift-IN
T1 sequence (P52732 1-1056): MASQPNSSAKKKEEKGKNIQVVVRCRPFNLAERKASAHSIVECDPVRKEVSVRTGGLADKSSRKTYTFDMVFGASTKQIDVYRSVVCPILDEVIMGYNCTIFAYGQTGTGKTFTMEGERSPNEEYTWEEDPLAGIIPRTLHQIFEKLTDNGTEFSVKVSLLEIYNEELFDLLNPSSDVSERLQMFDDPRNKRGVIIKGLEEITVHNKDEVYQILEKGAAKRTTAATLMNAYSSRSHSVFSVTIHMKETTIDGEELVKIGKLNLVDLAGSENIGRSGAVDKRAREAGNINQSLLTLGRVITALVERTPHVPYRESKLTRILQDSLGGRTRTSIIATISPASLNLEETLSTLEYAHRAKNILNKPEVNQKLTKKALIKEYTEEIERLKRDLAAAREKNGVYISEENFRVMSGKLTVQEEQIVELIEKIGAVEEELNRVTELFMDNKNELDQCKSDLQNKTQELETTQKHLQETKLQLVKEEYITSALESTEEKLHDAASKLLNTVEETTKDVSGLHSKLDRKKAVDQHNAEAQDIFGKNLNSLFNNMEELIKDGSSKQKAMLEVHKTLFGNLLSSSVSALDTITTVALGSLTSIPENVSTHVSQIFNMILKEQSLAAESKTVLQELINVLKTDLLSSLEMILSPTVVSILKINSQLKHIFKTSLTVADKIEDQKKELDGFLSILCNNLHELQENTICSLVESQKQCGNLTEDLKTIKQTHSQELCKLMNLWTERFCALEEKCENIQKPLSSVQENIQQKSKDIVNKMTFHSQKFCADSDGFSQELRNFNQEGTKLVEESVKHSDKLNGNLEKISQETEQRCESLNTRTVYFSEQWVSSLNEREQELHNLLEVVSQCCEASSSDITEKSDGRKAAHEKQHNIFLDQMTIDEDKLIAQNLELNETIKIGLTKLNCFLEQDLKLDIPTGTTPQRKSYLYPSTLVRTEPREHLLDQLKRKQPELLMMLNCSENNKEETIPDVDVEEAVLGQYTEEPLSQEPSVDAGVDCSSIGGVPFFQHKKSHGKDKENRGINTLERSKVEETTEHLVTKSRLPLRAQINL
Method in brief: (§1)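 Gliding assays with other motors used His6-Eg5, His6-EGFP-HSET or K560 (truncated kinesin-1), with test compound at 24 µM or 100 µM. Frames were captured every 5 s for 1 min at 100×. Velocity was the distance travelled in 1 min, from ≥15 microtubules at each of three locations (n ≥ 50 per slide).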

[2] = test system: HeLa-derived KIRC-2 cells; test: Preanaphase spindle monopolarity, HeLa-derived KIRC-2 cells; assay type: cell-based; conditions: same concentrations as in KIRC-1 cells
[3] = test system: HeLa cells; test: Preanaphase spindle monopolarity, parental HeLa cells; assay type: cell-based
[4] = target: T2, KIF15-N700 (Homo sapiens, UniProt Q9NS87); test: Microtubule binding to coverslip via KIF15 in gliding assay; conditions: 1 min postdrug addition; 24 µM Munesib-1 or 100 µM Fift-IN
T2 sequence (Q9NS87 1-700 limits assumed): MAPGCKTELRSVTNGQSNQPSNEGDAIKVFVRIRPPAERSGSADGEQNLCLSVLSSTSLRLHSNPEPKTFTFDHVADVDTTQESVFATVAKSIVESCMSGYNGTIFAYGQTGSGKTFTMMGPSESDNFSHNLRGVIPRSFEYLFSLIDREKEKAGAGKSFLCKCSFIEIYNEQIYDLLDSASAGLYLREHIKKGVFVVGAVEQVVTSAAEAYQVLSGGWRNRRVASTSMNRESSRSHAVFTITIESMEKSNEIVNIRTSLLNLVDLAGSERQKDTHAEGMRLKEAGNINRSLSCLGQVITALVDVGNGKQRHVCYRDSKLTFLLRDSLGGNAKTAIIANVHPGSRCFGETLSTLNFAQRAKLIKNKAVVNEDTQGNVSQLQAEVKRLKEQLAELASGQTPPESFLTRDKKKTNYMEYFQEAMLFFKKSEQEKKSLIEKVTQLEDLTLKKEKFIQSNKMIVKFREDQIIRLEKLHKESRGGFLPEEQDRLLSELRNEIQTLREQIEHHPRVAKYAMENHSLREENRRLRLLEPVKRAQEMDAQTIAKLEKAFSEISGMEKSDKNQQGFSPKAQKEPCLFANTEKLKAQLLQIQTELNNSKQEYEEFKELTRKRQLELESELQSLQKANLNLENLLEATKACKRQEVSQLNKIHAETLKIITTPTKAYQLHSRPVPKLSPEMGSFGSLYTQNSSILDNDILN
Method in brief: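 During KIF15-N700 gliding assays, microtubules bound to the coverslip were counted immediately before adding drug and after 1 min of incubation. Test compound was 24 µM or 100 µM; DMSO served as control. Results are expressed as the percentage of microtubules remaining bound.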

[5] = target: T3, HSET (Homo sapiens, UniProt Q9BW19); test: Microtubule gliding assay, HSET; assay type: biochemical; conditions: 24 µM Munesib-1 or 100 µM Fift-IN
T3 sequence (Q9BW19 1-673): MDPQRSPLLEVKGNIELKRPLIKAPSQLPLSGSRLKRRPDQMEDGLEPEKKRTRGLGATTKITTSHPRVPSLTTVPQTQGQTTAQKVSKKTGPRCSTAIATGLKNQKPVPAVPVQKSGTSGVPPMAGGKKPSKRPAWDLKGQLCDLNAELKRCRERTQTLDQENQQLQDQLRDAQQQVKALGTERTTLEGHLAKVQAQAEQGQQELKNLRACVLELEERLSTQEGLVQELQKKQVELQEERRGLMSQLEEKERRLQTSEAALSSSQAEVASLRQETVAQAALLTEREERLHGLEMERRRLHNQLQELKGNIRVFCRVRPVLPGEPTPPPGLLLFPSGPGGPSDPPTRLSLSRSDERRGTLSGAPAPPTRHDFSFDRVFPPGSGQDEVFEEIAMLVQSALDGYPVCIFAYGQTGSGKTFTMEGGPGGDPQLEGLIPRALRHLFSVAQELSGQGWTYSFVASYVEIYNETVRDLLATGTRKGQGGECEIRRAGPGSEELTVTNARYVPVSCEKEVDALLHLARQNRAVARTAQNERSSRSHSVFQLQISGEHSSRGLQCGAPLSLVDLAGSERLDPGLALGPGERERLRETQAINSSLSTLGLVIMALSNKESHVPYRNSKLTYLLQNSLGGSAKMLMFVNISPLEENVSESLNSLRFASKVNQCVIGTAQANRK
Method in brief: as §1

For `COC(=O)c1ccc2c(c1)N(C)S(=O)(=O)c1cnc(SC)nc1-2` [Munesib-1, Methyl 6-methyl-2-(methylthio)-6H-benzo[c]pyrimido[4,5-e][1,2]thiazine-8-carboxylate 5,5-dioxide], which “inhibition of microtubule gliding, Eg5” value [1] is on record?
Its value is “neither substantially inhibited”.

And the “effect on monopolarity index” value [2]?
The value was “failed to substantially increase the monopolarity index”.

What about the “effect on spindle assembly in parental line” value [3] of the same compound?
The value was “little effect on the parental HeLa line”.

What about the “microtubules remaining bound to the coverslip via KIF15” value [4] of the same compound?
Its value is “little effect on binding”.

And the “inhibition of microtubule gliding, HSET” value [5]?
Its value is “neither substantially inhibited”.
